In ChEMBL document CHEMBL1150393, “Evaluation of radiolabeled (hetero)aromatic analogues of N-(2-diethylaminoethyl)-4-iodobenzamide for imaging and targeted radionuclide therapy of melanoma” (J Med Chem, 2008):
One block for each compound: values may come before it.

Assays:
Type in all cases: ADME, organism-based
Settings in all cases: in vivo
[1] = Ratio of drug level in tumor to liver of C57BL/6 mouse bearing mouse B16-F0 cells at 0.74 to 0.92 MBq, iv after 72 hrs
Method in brief: (§1)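 Tumour and organ radioactive concentrations came from whole-body cryosection counting (40 µm slices, eight per mouse, two mice per time) after tail-vein injection of the [¹²⁵I]-labelled compound (0.1 µmol) into male C57BL6 mice bearing s.c. B16-F0 melanoma. Each value is the ratio of the tumour concentration to the organ concentration.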

Muscle tissue = experiment: Biodistribution in muscle of C57BL/6 mouse bearing mouse B16-F0 cells at 0.74 to 0.92 MBq, iv after 24 hrs
Method in brief: (§2)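 Male C57BL6 mice with s.c. left-flank B16-F0 melanoma (5 × 10⁵ cells in PBS). Two mice per time point frozen in liquid nitrogen after CO₂ sacrifice. Eight 40 µm whole-body cryosections per mouse read by multiwire proportional counter. cpm/mm² converted to kBq/g and expressed as %ID/g.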

Pancreas = experiment: Biodistribution in pancreas of C57BL/6 mouse bearing mouse B16-F0 cells at 0.74 to 0.92 MBq, iv after 24 hrs; method in brief: as §2
Kidney = experiment: Biodistribution in kidney of C57BL/6 mouse bearing mouse B16-F0 cells at 0.74 to 0.92 MBq, iv after 72 hrs; method in brief: as §2
Blood = experiment: Biodistribution in blood of C57BL/6 mouse bearing mouse B16-F0 cells at 0.74 to 0.92 MBq, iv after 24 hrs; method in brief: as §2
[2] = Ratio of drug level in tumor to brain of C57BL/6 mouse bearing mouse B16-F0 cells at 0.74 to 0.92 MBq, iv after 24 hrs; method in brief: as §1
[3] = Ratio of drug level in tumor to brain of C57BL/6 mouse bearing mouse B16-F0 cells at 0.74 to 0.92 MBq, iv after 72 hrs; method in brief: as §1
Brain [4] = experiment: Biodistribution in brain of C57BL/6 mouse bearing mouse B16-F0 cells at 0.74 to 0.92 MBq, iv after 24 hrs; method in brief: as §2
Brain [5] = experiment: Biodistribution in brain of C57BL/6 mouse bearing mouse B16-F0 cells at 0.74 to 0.92 MBq, iv after 72 hrs; method in brief: as §2
[6] = Biodistribution in intestinal content of C57BL/6 mouse bearing mouse B16-F0 cells at 0.74 to 0.92 MBq, iv after 72 hrs; method in brief: as §2
[7] = Biodistribution in glandula seminalis of C57BL/6 mouse bearing mouse B16-F0 cells at 0.74 to 0.92 MBq, iv after 1 hr; method in brief: as §2
[8] = Biodistribution in glandula seminalis of C57BL/6 mouse bearing mouse B16-F0 cells at 0.74 to 0.92 MBq, iv after 3 hrs; method in brief: as §2
[9] = Biodistribution in glandula seminalis of C57BL/6 mouse bearing mouse B16-F0 cells at 0.74 to 0.92 MBq, iv after 6 hrs; method in brief: as §2
[10] = Biodistribution in gall bladder of C57BL/6 mouse bearing mouse B16-F0 cells at 0.74 to 0.92 MBq, iv after 1 hr; method in brief: as §2
Bone marrow = experiment: Biodistribution in bone marrow of C57BL/6 mouse bearing mouse B16-F0 cells at 0.74 to 0.92 MBq, iv after 1 hr; method in brief: as §2

Compound: CCN(CC)CCNC(=O)c1cc2cc([125I])ccc2[nH]1.Cl
Ratio [1]: 1.38
Drug uptake (Muscle tissue): 0.19 % ID/g
Drug uptake (Pancreas): 0.09 % ID/g
Drug uptake (Kidney): 0.71 % ID/g
Drug uptake (Blood): 0.1 % ID/g

Compound: CCN(CC)CCNC(=O)c1c[nH]c2ccc([125I])cc2c1=O.Cl.Cl
Ratio [2]: 68.5
Ratio [3]: 23.5
Drug uptake (Brain [4]): 0.04 % ID/g
Drug uptake (Brain [5]): 0.1 % ID/g
Drug uptake [6]: 0.7 % ID/g
Drug uptake (Blood): 0.22 % ID/g

Compound: CCN(CC)CCNC(=O)c1ccc([125I])nc1.Cl.Cl
Drug uptake [7]: 6.79 % ID/g
Drug uptake [8]: 3.78 % ID/g
Drug uptake [9]: 3.55 % ID/g
Drug uptake [10]: 8.68 % ID/g

Next, values leading:

Ratio [1]: 7.26
Compound: CCN(CC)CCNC(=O)c1ccc2cc([125I])ccc2n1.Cl.Cl

Drug uptake (Bone marrow): 4.58 % ID/g
Compound: CCN(CC)CCNC(=O)c1cnc2cc([125I])ccc2n1.Cl.Cl
